Results from different studies.
Compare with care: the assays were run in different laboratories.
CTSB: Cathepsin B (CTSB, Homo sapiens, UniProt P07858)
STAT3: Signal transducer and activator of transcription 3 (STAT3, Homo sapiens, UniProt P40763)

| Compound | target | assay | setting | measurement | result |
| --- | --- | --- | --- | --- | --- |
| CC(C)C[C@H](NC(=O)[C@H]1O[C@@H]1C(=O)O)C(=O)NCCCCN=C(N)N | CTSB | enzyme activity, inhibitor | – | IC50 | 5.2 nM |
| NC(=O)CC[C@H](NC(=O)[C@@H]1CC[C@@H]2CCN(C(=O)CCCCCC#Cc3cccc4c3CN(C3CCC(=O)NC3=O)C4=O)C[C@H](NC(=O)c3cc4cc(C(F)(F)P(=O)(O)O)ccc4[nH]3)C(=O)N21)C(=O)NC(c1ccccc1)c1ccccc1 (stereo partly shown) | STAT3 | protein level, degrader, luciferase | – | DC50 | 360 to 380 nM |
| CCC(C(=O)Nc1cc(NC2CNC2)ccc1C)n1cccc2nc(SCc3ccc(F)cc3)nc1-2 (stereo not shown) | CTSB | enzyme activity, inhibitor | – | IC50 | > 100000 nM |
| NC(=O)CC[C@H](NC(=O)[C@@H]1CC[C@@H]2CCN(C(=O)CCCCCC#Cc3cccc4c3CN(C3CCC(=O)NC3=O)C4=O)C[C@H](NC(=O)c3cc4cc(C(=O)P(=O)(O)O)ccc4[nH]3)C(=O)N21)C(=O)NC(c1ccccc1)c1ccccc1 (stereo partly shown) | STAT3 | protein level, degrader, luciferase | – | DC50 | 360 to 380 nM |
| COC(=O)c1cc(N(C)C(=O)c2ccn3ncc(-c4ccc(C(=O)O)cc4)c3c2)ccc1Cl | Serine/threonine-protein kinase pim-1 (PIM1, Homo sapiens, UniProt P11309) | enzyme activity, inhibitor | – | IC50 | 93.7 nM |
| Cn1nccc1[C@]1(CNC(=O)c2ccc(F)c(F)c2-c2ccc(C(F)(F)F)cc2)NC(=O)NC1=O | CTSB | enzyme activity, inhibitor | – | IC50 | > 100000 nM |
| CNC(=O)c1ccc(-c2cnn3ccc(C(=O)N(C)c4ccc(Cl)c(C(=O)O)c4)cc23)cc1 | ALK tyrosine kinase receptor (ALK, Homo sapiens, UniProt Q9UM73) | enzyme activity, inhibitor | – | IC50 | > 30000 nM |
| CC[C@H](C)[C@H](NC(=O)[C@H](CO)NC(=O)CNC(=O)[C@@H](NC(=O)[C@@H](NC(=O)[C@@H](NC(=O)CN)[C@@H](C)O)C(C)C)[C@@H](C)O)C(=O)N[C@@H](CC(C)C)C(=O)N[C@H](C(=O)N1CCC[C@H]1C(=O)N[C@H](C(=O)N[C@@H](CC(=O)O)C(=O)N[C@@H](Cc1ccc(O)cc1)C(=O)NCC(=O)N[C@H]1CSSC[C@@H](C(=O)N[C@@H](CO)C(=O)N[C@H](C(=O)N[C@@H](C)C(=O)N[C@@H](CCSC)C(=O)N[C@@H](Cc2ccc(O)cc2)C(=O)NCC(=O)NCC(=O)N[C@H](C(=O)N[C@H](C(=O)N[C@@H](CC(=O)O)C(=O)N2CCC[C@H]2C(=O)N[C@H](C(=O)N[C@@H](CCCNC(=N)N)C(=O)N[C@@H](Cc2ccccc2)C(=O)N2CCC[C@H]2C(=O)N[C@@H](CC(N)=O)C(=O)N[C@@H](C)C(=O)N[C@@H](Cc2c[nH]c3ccccc23)C(=O)N[C@@H](CCCNC(=N)N)C(=O)N[C@@H](CCC(=O)O)C(=O)N[C@@H](CC(C)C)C(=O)O)[C@@H](C)CC)[C@@H](C)CC)C(C)C)C(C)C)NC(=O)[C@H](CC(C)C)NC(=O)[C@H](Cc2ccccc2)NC(=O)[C@@H]2CCCN2C(=O)[C@H](CC(N)=O)NC(=O)[C@H](Cc2ccccc2)NC1=O)[C@@H](C)CC)[C@@H](C)O | CTSB | enzyme activity, inhibitor | – | IC50 | > 200000 nM |
| CCC(C(=O)Nc1cc(NC2CCNC2)ccc1C)n1cc(Br)cc2nc(SCc3ccc(F)cc3)nc1-2 (stereo not shown) | CTSB | enzyme activity, inhibitor | – | IC50 | > 100000 nM |
| CC(=O)N[C@H]1Cc2ccc(cc2)OC/C=C/C[C@@H](C(=O)N[C@@H](CCCNC(=N)N)C(=O)c2nc3ccccc3s2)NC(=O)[C@H](CC(C)C)NC1=O | Suppressor of tumorigenicity 14 protein (ST14, Homo sapiens, UniProt Q9Y5Y6) | enzyme activity, inhibitor, fluorescence | with preincubation | IC50 | 4.6 nM |
